Starred links: 1 amine or outer side, 2 acyl side, 3 side chain; linkers in the order of their positions; H or OH if unused. Positions of bridges follow the written chain, without caps; N, C: chain ends. Non-standard residues stand in square brackets, D forms with d. Residues, ends and D or L forms follow the SMILES beside them. Adda = CO[C@@H](Cc1ccccc1)[C@@H](C)/C=C(C)/C=C/[C@H](N[*:1])[C@H](C)C(=O)[*:2]; dAsp(3S-Me) = C[C@H](C(=O)[*:3])[C@@H](N[*:1])C(=O)[*:2]; d(γGlu) = O=C(O)[C@@H](CCC(=O)[*:2])N[*:1]; NMeDha = C=C(NC)C(=O)O

These results are taken from ChEMBL document CHEMBL4145606, “Microcystins Containing Doubly Homologated Tyrosine Residues from a Microcystis aeruginosa Bloom: Structures and Cytotoxicity” (J Nat Prod, 2018).

The subject of test [1] is HCT-116. Description: Cytotoxicity against human HCT116 cells assessed as reduction in cell viability after 72 hrs by MTT assay. The class given is functional, cell-based. In short, it runs like this: (§1)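 Cells seeded in 96-well plates and incubated overnight at 37 °C. Treated with a range of concentrations (∼35 to 0.1 μM) for ∼72 h at 37 °C. Viability read by MTT assay. EC50 estimated from the dose-response curves.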
A general note: Formazan colour is commonly taken as a measure of viable cells.

In test [2] the test system is A549. Nature of the test: Cytotoxicity against human A549 cells assessed as reduction in cell viability after 72 hrs by MTT assay. The class given is functional, cell-based. In short, it runs like this:
as §1

In general, EC50 refers to the midpoint of the concentration-response curve. With `C=C1C(=O)N[C@H](C)C(=O)N[C@@H](CCc2ccc(O)cc2)C(=O)N[C@@H](C(=O)O)[C@H](C)C(=O)N[C@@H](CCCc2ccc(O)cc2)C(=O)N[C@@H](/C=C/C(C)=C/[C@H](C)[C@H](Cc2ccccc2)OC)[C@H](C)C(=O)N[C@@H](C(=O)O)CCC(=O)N1C`, in test [1], the Activity entry was “Dose-dependent effect” and the EC50 came to 3.3 µM. Moreover, in test [2], the Activity result was “Dose-dependent effect” and the EC50 turned out to be 0.36 µM.

On to `C=C1C(=O)N[C@H](C)C(=O)N[C@@H](CCCc2ccc(O)cc2)C(=O)N[C@@H](C(=O)O)[C@H](C)C(=O)N[C@@H](CCCNC(=N)N)C(=O)N[C@@H](/C=C/C(C)=C/[C@H](C)[C@H](Cc2ccccc2)OC)[C@H](C)C(=O)N[C@@H](C(=O)O)CCC(=O)N1C`, for which the EC50 in test [1] is greater than 35 µM; in test [2], 18 µM.

On to `C=C1C(=O)N[C@H](CC(C)C)C(=O)N[C@@H](CC(C)C)C(=O)N[C@@H](C(=O)O)[C@H](C)C(=O)N[C@@H](Cc2ccc(O)cc2)C(=O)N[C@@H](/C=C/C(C)=C/[C@H](C)[C@H](Cc2ccccc2)OC)[C@H](C)C(=O)N[C@@H](C(=O)O)CCC(=O)N1C` (Y[Adda][d(γGlu)][NMeDha][dL]L[dAsp(3S-Me)]-OH; lactam N-7), for which the Activity entry in test [1] and in test [2] was “Dose-dependent effect” throughout. Further, the EC50 in test [1] is 11 µM; in test [2], 1.3 µM.

Turning to `C=C1C(=O)N[C@H](C)C(=O)N[C@@H](CC(C)C)C(=O)N[C@@H](C(=O)O)[C@H](C)C(=O)N[C@@H](CCCNC(=N)N)C(=O)N[C@@H](/C=C/C(C)=C/[C@H](C)[C@H](Cc2ccccc2)OC)[C@H](C)C(=O)N[C@@H](C(=O)O)CCC(=O)N1C` [MICROCYSTIN-LR] (R[Adda][d(γGlu)][NMeDha][dA]L[dAsp(3S-Me)]-OH; lactam N-7), the EC50 was 35 µM in test [1] and greater than 35 µM in test [2].
